Test results from ChEMBL document CHEMBL4152242, “Synthesis and biological activity of novel tert-butyl and tert-pentylphenoxyalkyl piperazine derivatives as histamine H3R ligands” (Eur J Med Chem, 2018).
The source made the active and inactive calls. The calls are words filed in the database; no cut-off is given here.

How the values were obtained:
Histamine H3 receptor = Histamine H3 receptor (Homo sapiens, UniProt Q9Y5N1); assay: Displacement of [3H]Nalpha-methylhistamine from recombinant human H3 receptor expressed in HEK293 cells after 90 mins by liquid scintillation counting method; format: cell-based
Sequence of Histamine H3 receptor (Q9Y5N1 whole entry): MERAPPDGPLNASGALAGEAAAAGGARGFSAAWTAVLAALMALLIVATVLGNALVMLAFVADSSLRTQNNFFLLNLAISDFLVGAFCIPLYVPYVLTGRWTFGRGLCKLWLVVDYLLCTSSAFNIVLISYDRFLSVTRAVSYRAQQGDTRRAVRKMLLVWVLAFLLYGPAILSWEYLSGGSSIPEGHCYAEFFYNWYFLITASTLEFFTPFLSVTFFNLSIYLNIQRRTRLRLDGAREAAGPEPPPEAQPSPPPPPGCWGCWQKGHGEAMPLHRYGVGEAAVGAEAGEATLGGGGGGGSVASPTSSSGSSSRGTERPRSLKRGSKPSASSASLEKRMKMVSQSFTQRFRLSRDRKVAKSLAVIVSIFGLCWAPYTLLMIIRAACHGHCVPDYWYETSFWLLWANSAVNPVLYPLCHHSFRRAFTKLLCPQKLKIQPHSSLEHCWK
How it was run: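 Thawed, homogenized membranes from HEK-293 cells stably expressing full-length human H3R, incubated 90 min at RT with shaking with 2 nM [3H]Nα-methylhistamine (KD 3.08 nM) and 5–11 concentrations (0.01 nM–10 µM). Nonspecific binding with pitolisant 10 µM. GF/B filtration (0.3% PEI), ice-cold water washes, scintillation counting. Ki by Cheng-Prusoff; mean (95% CI), ≥3 experiments in at least duplicate.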

Mus musculus [1] = assay: Anticonvulsant activity in maximal electroshock induced seizure TO mouse model assessed as suppression of tonic hind limb extension at 10 mg/kg, ip pretreated for 30 to 45 mins followed by maximal electroshock induction; format: functional, organism-based
Mus musculus [2] = assay: Toxicity in TO mouse model assessed as mortality at 10 mg/kg, ip; format: organism-based; details: in vivo
[3] = (§1) Antagonist activity at muscarinic receptor in guinea pig ileum assessed as carbachol-induced ileum contraction measured after 15 mins; details: Cavia porcellus, 0.25 h; read-out: pA2 (converted)
How it was run: (§2)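 Male guinea-pig ileum (300-400 g), 2 cm segments in Krebs solution at 37°C, pH 7.4, O2/CO2 19:1, 0.5 g resting tension, 60 min equilibration. Cumulative agonist curves were run with histamine (10 nM–10 µM; H1) or carbachol (3 nM–3 µM; muscarinic), then repeated after 15 min with one antagonist concentration per tissue. Responses were taken as % of first-curve Emax, with pA2 from Schild analysis or pKB from the concentration ratio.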

[4] = biological target: Histamine H1 receptor (Cavia porcellus) (UniProt P31389); assay: Agonist activity at H1 receptor in guinea pig ileum assessed as induction of ileum contraction measured after 15 mins
Sequence of Histamine H1 receptor (Cavia porcellus) (P31389 whole entry): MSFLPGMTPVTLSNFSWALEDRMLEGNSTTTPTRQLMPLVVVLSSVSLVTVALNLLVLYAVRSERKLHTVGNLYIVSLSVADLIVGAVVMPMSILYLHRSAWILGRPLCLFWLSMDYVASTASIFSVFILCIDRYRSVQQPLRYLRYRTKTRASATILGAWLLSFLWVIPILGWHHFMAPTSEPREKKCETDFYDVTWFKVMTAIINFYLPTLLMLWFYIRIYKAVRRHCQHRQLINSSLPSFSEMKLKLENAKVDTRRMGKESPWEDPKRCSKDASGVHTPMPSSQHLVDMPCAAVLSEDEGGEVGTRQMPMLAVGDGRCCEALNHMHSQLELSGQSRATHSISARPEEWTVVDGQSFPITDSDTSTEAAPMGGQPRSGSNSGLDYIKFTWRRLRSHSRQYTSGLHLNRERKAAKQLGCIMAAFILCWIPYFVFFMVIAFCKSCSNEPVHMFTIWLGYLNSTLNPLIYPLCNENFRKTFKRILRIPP

Cavia porcellus [5] = species: Cavia porcellus; assay: Agonist activity at muscarinic receptor in guinea pig ileum assessed as induction of ileum contraction measured after 15 mins
[6] = biological target: Histamine H1 receptor (Cavia porcellus) (UniProt P31389); assay: Antagonist activity at H1 receptor in guinea pig ileum assessed as inhibition of histamine-induced ileum contraction measured after 15 mins; how it was run: as §2
Cavia porcellus [7] = species: Cavia porcellus; assay: as §1; how it was run: as §2
[8] = biological target: Histamine H1 receptor (Cavia porcellus) (UniProt P31389); assay: Competitive antagonist activity at H1 receptor in guinea pig ileum assessed as inhibition of histamine-induced ileum contraction measured after 15 mins
How it was run: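 Ileum from male guinea pigs cut into 2 cm segments in Krebs at 37°C, pH 7.4, O2/CO2 19:1, 0.5 g resting tension, equilibrated 60 min. Cumulative histamine curve (10 nM–10 µM), then 15 min with one antagonist concentration per tissue and a repeat curve. Responses are % of first-curve max. pA2 comes from Schild analysis if slope ≈1, otherwise pKB from concentration ratio; 4–8 repeats.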

Rattus norvegicus [9] = assay: Reversal of RAMH-induced dipsogenia in ip dosed Krf:(WI) WU rat assessed as inhibition of drinking response pretreated for 30 mins followed by RAMH stimulation for 20 mins measured for 30 mins; format: functional
How it was run: (§3)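 Male Wistar Krf:(WI) WU rats (<250 g), 6–8 per group. Compound, pitolisant or vehicle (1% Tween 80) given i.p. 30 min before RAMH 10 mg/kg i.p. Water intake measured for 30 min, starting 20 min after RAMH. Inhibition = 100 − (individual intake / RAMH-group intake) × 100. ED50 by log-probit with 95% CL; one-way ANOVA with Dunnett.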

Mus musculus [10] = assay: Reversal of scopolamine-induced memory deficit in Albino Swiss CD-1 mouse assessed as increase in step through latency time at 2.5 to 30 mg/kg, ip treated for 1 hr prior to testing followed by scopolamine challenge measured after 30 mins by passive avoidance test; format: functional, organism-based
Mus musculus [11] = assay: Reversal of scopolamine-induced memory deficit in Albino Swiss CD-1 mouse assessed as increase in step through latency time at 2.5 to 30 mg/kg, ip treated for 1 hr before training followed by scopolamine challenge 30 mins before training measured 24 hrs after training trial by passive avoidance test; format: functional, organism-based
Mus musculus [12] = assay: Anticonvulsant activity in ip dosed maximal electroshock induced seizure TO mouse model assessed as suppression of tonic hind limb extension pretreated for 30 to 45 mins followed by maximal electroshock induction; format: functional, organism-based
[13] = Drug metabolism in human liver microsomes after 2 hrs by UPLC analysis; format: ADME, microsome; details: read-out: Drug metabolism
How it was run: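 Incubation with human liver microsomes for 120 min; reaction mixture analysed by UPLC-MS, with MS fragmentation used to identify metabolites. In silico site-of-metabolism prediction run alongside.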

Rattus norvegicus [14] = assay: Reversal of RAMH-induced dipsogenia in Krf:(WI) WU rat assessed as inhibition of drinking response at 1.25 mg/kg, ip pretreated for 30 mins followed by RAMH stimulation for 20 mins measured for 30 mins relative to control; format: functional; how it was run: as §3
Histamine H4 receptor = Histamine H4 receptor (Homo sapiens, UniProt Q9H3N8); assay: Inhibition of human H4 receptor

Row | SMILES | Ki (Histamine H3 receptor) [µM] | also measured
1 | CCC(C)(C)c1ccc(OCCCCN2CCN(c3ncccn3)CC2)cc1 | 2.26 | 
2 | CC(C)(C)c1ccc(OCCCN2CCN(c3cccnc3)CC2)cc1 | 8.16 | 
3 | O=C1NC(=O)C(c2ccccc2)(c2ccccc2)N1 [PHENYTOIN] |  | Activity (Mus musculus [1]): Active; Activity (Mus musculus [2]): Non-Toxic
4 | CC(C)(C)c1ccc(OCCCN2CCN(C(=O)C3CCCO3)CC2)cc1 (stereo not given) | > 10 | 
5 | CCC(C)(C)c1ccc(OCCCCN2CCN(c3cccnc3)CC2)cc1 | > 10 | 
6 | CC(C)(C)c1ccc(OCCCCN2CCN(C(=O)C3CCCO3)CC2)cc1 (stereo not given) | > 10 | 
7 | CN1[C@@H]2CC[C@H]1C[C@@H](OC(=O)C(CO)c1ccccc1)C2 (stereo not given in full) [ATROPINE] |  | Kb [3]: 0.00104 µM
8 | CC(C)(C)c1ccc(OCCCCN2CCN(c3cccnc3)CC2)cc1 | 3.42 | 
9 | CC(C)(C)c1ccc(OCCCN2CCN(c3cnccn3)CC2)cc1 | 8.74 | 
10 | CCC(C)(C)c1ccc(OCCCN2CCN(c3cnccn3)CC2)cc1 | 6.21 | 
11 | CC(C)(C)c1ccc(OCCCCN2CCN(c3ccncc3)CC2)cc1 | 0.0378 | Activity [4]: inactive; Activity (Cavia porcellus [5]): inactive; inhibition [6]: Dose-dependent effect; inhibition (Cavia porcellus [7]): Dose-dependent effect; pKb (Cavia porcellus [7]): 6.39; pKb [8]: 6.15; ED50 (Rattus norvegicus [9]): 10.7 mg/kg; inhibition (Rattus norvegicus [9]): Dose-dependent effect; Activity (Mus musculus [10]): inactive; Activity (Mus musculus [11]): Active; Activity (Mus musculus [12]): Dose-dependent effect; metabolised at 2 h [13]: 30%
12 | CC(C)(C)c1ccc(OCCCN2CCN(c3ncccn3)CC2)cc1 | 3.83 | 
13 | CC(C)(C)c1ccc(OCCCCN2CCN(c3ccccn3)CC2)cc1 | 2.96 | 
14 | CC(C)(C)c1ccc(OCCCN2CCN(c3ccccn3)CC2)cc1 | > 10 | 
15 | CCC(C)(C)c1ccc(OCCCCN2CCN(c3cnccn3)CC2)cc1 | 0.683 | 
16 | CCC(C)(C)c1ccc(OCCCCN2CCN(c3ccccn3)CC2)cc1 | 0.482 | 
17 | CCC(C)(C)c1ccc(OCCCN2CCN(C(=O)C3CCCO3)CC2)cc1 (stereo not given) | > 10 | 
18 | Clc1ccc(CCCOCCCN2CCCCC2)cc1 [PITOLISANT] |  | inhibition in vivo at 1.25 mg/kg (Rattus norvegicus [14]): 87.4%; Ki (Histamine H4 receptor): > 100 µM
19 | CCC(C)(C)c1ccc(OCCCN2CCN(c3ccccn3)CC2)cc1 | 5.2 | 

Further lines, with some results ahead:

Row | Ki (Histamine H3 receptor) [µM] | SMILES | also measured
20 | 0.883 | CC(C)(C)c1ccc(OCCCCN2CCN(c3ncccn3)CC2)cc1 | 
21 | > 10 | CCC(C)(C)c1ccc(OCCCCN2CCN(C(=O)C3CCCO3)CC2)cc1 (stereo not given) | 
22 | 0.016 | CC(C)(C)c1ccc(OCCCN2CCN(c3ccncc3)CC2)cc1 | Activity (Mus musculus [1]): Active
23 | 3.65 | CCC(C)(C)c1ccc(OCCCN2CCN(c3cccnc3)CC2)cc1 | 
24 | 5.48 | CC(C)(C)c1ccc(OCCCCN2CCN(c3cnccn3)CC2)cc1 | 
25 | 5.41 | CCC(C)(C)c1ccc(OCCCN2CCN(c3ncccn3)CC2)cc1 | 
26 | 0.022 | CC(C)(C)c1ccc(OCCCN2CCCCC2)cc1 | 
27 | 0.12 | CCC(C)(C)c1ccc(OCCCCN2CCN(c3ccncc3)CC2)cc1 | Activity (Mus musculus [1]): Active
28 | 0.0306 | CCC(C)(C)c1ccc(OCCCN2CCN(c3ccncc3)CC2)cc1 | Activity (Mus musculus [1]): Active
